From ChEMBL document CHEMBL1153722, “Design, synthesis, and characterization of peptide-based rab geranylgeranyl transferase inhibitors” (J Med Chem, 2009)
Calls of active or inactive are those of the source. The calls are words filed in the database; no cut-off is given here.

What was measured:
[1] = molecular target: protein farnesyltransferase (Rattus norvegicus); assay: Inhibition of rat recombinant FTase by SDS-PAGE end point assay
[2] = molecular target: geranylgeranyltransferase type-I (Rattus norvegicus); assay: Inhibition of rat recombinant GGTase-1 by SDS-PAGE end point assay
[3] = species on record: Rattus norvegicus; assay: Displacement of NBD-FPP from rat recombinant Rab geranylgeranyltransferase by fluorescence titration
Method in brief: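 Displacement titration: 400 nM NBD-FPP was pre-equilibrated with 550 nM RabGGTase. Inhibitor was added stepwise in 1 or 5 μM increments while NBD fluorescence was monitored. The end point was controlled by a final addition of GGPP to 4 μM.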

[4] = tested on: COS-7 (Chlorocebus aethiops); assay: Inhibition of recombinant Rab geranylgeranyltransferase expressed in COS-7 cells assessed as inhibition of geranylgeranylation of EYFP-Rab7 protein at 10 to 100 uM by Western blot relative to compactin
[5] = Displacement of Mant-FPP from rat recombinant Rab geranylgeranyltransferase by co-titration based fluorescence assay
Method in brief: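 RabGGTase was titrated into 300 nM Mant-FPP at several fixed inhibitor concentrations. Apparent Kd of Mant-FPP was obtained at each inhibitor level by quadratic fitting. Linear versus hyperbolic dependence of apparent Kd on inhibitor concentration was taken as competitive versus partially competitive binding.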

[6] = Inhibition of rat recombinant Rab geranylgeranyltransferase by SDS-PAGE end point assay
Method in brief: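 End-point transfer of fluorescent prenyl analogues (NBD-GPP or NBD-FPP) to protein substrates was run for 10 min at varied inhibitor concentrations. Substrates were GST-KiRas for FTase, GST-RhoA for GGTase-I and Rab7 for RabGGTase. Reactions were quenched with SDS sample buffer and run on SDS-PAGE. Fluorescent bands were quantified by densitometry.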

[7] = tested on: COS-7 (Chlorocebus aethiops); assay: Inhibition of recombinant Rab geranylgeranyltransferase expressed in COS-7 cells assessed as inhibition of geranylgeranylation of EYFP-Rab7 protein by Western blot; design: concentration or dose not given beside the values; settings: dose or concentration not given here
[8] = Inhibition of rat recombinant Rab geranylgeranyltransferase iin presence of canine Rab7 and rat REP1 by NBD-FPP based continuous fluorimetric assay
Method in brief: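 Continuous fluorometric assay in 96/384-well format: 3 μM Rab7, 3 μM REP1, 9 μM NBD-FPP and 400 nM RabGGTase, with or without inhibitor. IC50 was calculated from three independent measurements.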

[9] = tested on: COS-7 (Chlorocebus aethiops); assay: Cytotoxicity in monkey COS-7 cells at 100 uM; settings: COS-7, 100 µM
[10] = species on record: Rattus norvegicus; assay: Inhibition of rat recombinant Rab geranylgeranyltransferase at 100 uM in presence of canine Rab7 and rat REP1 NBD-FPP based continuous fluorimetric assay
Method in brief: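 Continuous fluorometric assay in 96/384-well format: 3 μM Rab7, 3 μM REP1, 9 μM NBD-FPP and 400 nM RabGGTase, with or without inhibitor. […] IC50 was calculated from three independent measurements.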

With `O=C(CNC(=O)[C@H](Cc1c[nH]cn1)NC(=O)c1coc(-c2ccccc2)n1)N[C@@H](Cc1cn(C(c2ccccc2)(c2ccccc2)c2ccccc2)cn1)C(=O)O` the IC50 [1] was 13 µM, the IC50 [2] was 6.9 µM and the Activity [3] was “Active”. The Activity [4] was “Dose-dependent effect”, the Ki [5] was 5.3 µM and the IC50 [6] was 14 µM. The inhibition [7] was 70%, the IC50 [8] was 8.1 µM and the Activity [9] was “Non-toxic”.

Work on `O=C(CNC(=O)[C@H](Cc1cn(C(c2ccccc2)(c2ccccc2)c2ccccc2)cn1)NC(=O)c1coc(-c2ccccc2)n1)N[C@@H](Cc1c[nH]cn1)C(=O)O` yielded an IC50 [1] of 14 µM, an IC50 [2] of 2.6 µM and an inhibition [10] of 86%. It also gave an IC50 [6] of 41 µM and an IC50 [8] of 38 µM.

For `CCCCCCCCCCC(=O)N[C@@H](Cc1ccc(O)cc1)C(=O)N[C@@H](Cc1c[nH]cn1)C(=O)N[C@@H](Cc1ccc(O)cc1)C(=O)N(C)CCc1ccccn1`, the IC50 [1] was greater than 100 µM, the IC50 [2] was greater than 100 µM and the Activity [3] was “Active”. The Activity [4] was “Dose-dependent effect”, the Ki [5] was 2.8 µM and the IC50 [6] was 4.3 µM. For the same compound, the inhibition [7] was 70%, the IC50 [8] was 6.3 µM and the Activity [9] was “Non-toxic”.

For `O=C(CNC(=O)c1coc(-c2ccccc2)n1)N[C@@H](Cc1ccccc1)C(=O)N[C@@H](Cc1cn(C(c2ccccc2)(c2ccccc2)c2ccccc2)cn1)C(=O)O`, the IC50 [1] was 3.4 µM, the IC50 [2] was 5.6 µM and the IC50 [6] was 31 µM. It also gave an IC50 [8] of 25 µM.

With `CCCCCCCC(=O)N[C@@H](Cc1c[nH]cn1)C(=O)N[C@@H](Cc1ccccc1)C(=O)N[C@@H](Cc1ccc(O)cc1)CN(C)CCc1ccccn1` the IC50 [1] was 98 µM, the IC50 [2] was 97 µM and the IC50 [6] was 8.8 µM. The IC50 [8] was 2.8 µM.

For `CCCCCCCCCCC(=O)N[C@@H](Cc1cnc[nH]1)C(=O)N[C@@H](Cc1c[nH]cn1)C(=O)N[C@@H](Cc1ccc(O)cc1)C(=O)N(C)CCc1ccccn1`, the Activity [3] was “Dose-dependent effect”, the Activity [4] was “Dose-dependent effect” and the Ki [5] was 1.1 µM. It also gave an IC50 [6] of 10 µM and an inhibition [7] of 70%.
